High-throughput results deposited in PubChem by Broad Institute.
Only some compounds are listed: those with a hit (about 3.6% of all), similar ones and a draw of the others.
Wnt act: Wnt/beta-catenin pathway activation; Wnt/beta-catenin reporter cell assay, activator, plate reader; activation, % at 9.35 µM; 300,000 tested, 1.2% active; AID 743398; in the data active = activation above about 30%, passing the limit was not always enough; inconclusive = no clear call, values can overlap the other calls
SR-BI uptake up: SR-BI HDL lipid transfer activation. CHO ldlA[mSR-BI] cells, DiI-HDL uptake fluorescence, 3 h; 100 = double the neutral-control signal. activation, % at 12.5 µM. 320,000 tested, 0.096% active. AID 504775;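 active = mean replicate activation of at least 60% and every replicate at or above 60%; inconclusive = mean or all-replicate condition met, but not both; inactive = mean below 60% and not all replicates reaching 60%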
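system = CHO ldlA[mSR-BI] cells, LDL receptor-null, SR-BI overexpressing | medium = Ham's F12 with 0.5% BSA, HEPES 25 mM, pH 7.4 | probe or stimulus = DiI-HDL 10 µg/mL | compound dosing = single-point compound dose | incubation = compound exposure 3 h, 37 °C | technique = DiI fluorescence, bottom read | read-out = cell-associated DiI fluorescence as measure of HDL uptake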
MITF TRPM1 HTS: increases MITF-driven TRPM1 promoter luciferase signal | activation, % at 12.5 µM | SK-MEL-5 TRPM1-promoter luciferase, 24 h; % of positive control, neutral wells = 0 | AID 588334 | 300,000 tested, 0.75% active;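 active = mean activation of at least 80% with every replicate also reaching 80%; inconclusive = mean reaches 80% but some replicate falls short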
SR-BI DiI inh: mouse SR-BI HDL lipid transfer inhibition. Q61009. ldlA[mSR-BI] CHO cells, DiI-HDL uptake fluorescence, 3 h. inhibition, % at 12.5 µM. 320,000 tested, 0.96% active. AID 488896;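 active = mean replicate inhibition of at least 70% and a set share of replicates each scoring 70 or more; inconclusive = meets just one of the two criteria; inactive = fails both criteria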
Target sequence (Q61009 whole entry, looked up): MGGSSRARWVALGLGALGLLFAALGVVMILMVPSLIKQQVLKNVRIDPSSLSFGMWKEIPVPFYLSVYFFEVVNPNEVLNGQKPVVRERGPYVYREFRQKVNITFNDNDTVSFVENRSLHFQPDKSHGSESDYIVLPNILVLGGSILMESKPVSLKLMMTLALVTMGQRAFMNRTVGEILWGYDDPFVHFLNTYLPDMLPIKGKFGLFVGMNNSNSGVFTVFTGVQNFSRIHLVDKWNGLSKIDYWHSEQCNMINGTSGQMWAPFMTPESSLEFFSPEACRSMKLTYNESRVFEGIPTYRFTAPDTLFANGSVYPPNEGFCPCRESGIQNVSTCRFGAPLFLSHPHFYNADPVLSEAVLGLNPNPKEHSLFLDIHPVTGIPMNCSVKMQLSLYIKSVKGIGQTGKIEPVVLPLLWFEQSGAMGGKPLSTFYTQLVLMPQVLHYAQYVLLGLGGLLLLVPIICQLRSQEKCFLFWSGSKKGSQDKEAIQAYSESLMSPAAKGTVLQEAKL
HSF1 activator: increases HSF-1 driven luciferase reporter signal; NIH3T3-HGL HSF-1 luciferase reporter, MG132, 8 h; 100% = twice DMSO control signal; activation, % at 9 µM; 300,000 tested, 1.7% active;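 active = mean replicate activation of at least 50% with a set share of replicates each reaching 50%; inconclusive = only one of those two conditions met; inactive = mean below 50% and too few replicates reaching it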
Numbers stand for hits; . = inactive; ? = inconclusive; / = no result given.

SMILES	Wnt act	SR-BI uptake up	MITF TRPM1 HTS	SR-BI DiI inh	HSF1 activator
C=CCNC(=S)N/N=C/c1ccc(-c2ccc(Br)cc2)o1	/	.	.	82	78
CC(CC(=O)Nc1ccc2c(c1)OCO2)c1ccccc1 (configuration not stated)	.	.	.	.	.
Nc1ccc(C(=O)Nc2nc3ccccc3s2)cc1	35	.	.	.	57
COc1cccc2sc3cc(C#Cc4ccccn4)ccc3c(=O)c12	.	.	101	.	/
Oc1c(C(Nc2cccc(C(F)(F)F)c2)c2ccncc2)ccc2cccnc12 (configuration not stated)	53	.	.	.	.
Cc1c(NC(=O)c2cc(-c3ccc(F)cc3)nc3ccccc23)c(=O)n(-c2ccccc2)n1C	.	.	.	86	/
COC(=O)c1ccc(NC(=O)c2cccc(NC(=O)c3ccco3)c2)cc1	.	749	/	.	.
CC(Sc1ccccc1F)C(=O)Nc1ccc2c(c1)OCCO2 (configuration not stated)	45	.	89	.	/
O=S(=O)(c1ccc(Cl)s1)N1CCCc2cccc(O)c21	39	.	/	.	116
COc1cc2c(cc1OC)/C(=C/C(=O)c1ccc(OC)c([N+](=O)[O-])c1)NCC2	.	.	.	85	.
COC(=O)C(Cc1ccc(O)cc1)N1Cc2ccccc2C1=O (configuration not stated)	.	.	91.4	.	.
COc1ccc(/[N+]([O-])=C/c2ccoc2)cc1	41	.	106	.	/
C[C@@H]1COc2cc(N3CCOCC3)ccc2S(=O)(=O)N1	.	/	/	/	/
CCC(C)[C@H](N)c1cn([C@@H](Cc2cc3ccccc3[nH]2)C(=O)N2CCNCC2)nn1 (some centres not stated)	45	?	.	.	.
CCc1sc(C(=O)Nc2ccc3c(c2)OCCO3)cc1Br	43.2	.	104.2	?	.
C=CCN1C(=O)C(Cc2ccccc2)S/C1=N/N=C/c1cccs1 (configuration not stated)	.	.	.	.	.
O=C(Nc1ccc(Cl)c(Cl)c1)c1ccc(Cl)c(Cl)c1	.	.	.	.	.
COc1cccc(-c2csc(N3CCN(C(=O)Nc4ccc(Cl)cc4)CC3)n2)c1	.	.	.	.	.
CC(=O)N1CCN(c2ccc(N3CCN(Cc4ccccc4)[C@H](C)C3)c(C)c2)[C@H](C)C1	.	/	/	/	/
NC(=S)n1[nH]c(-c2ccc([N+](=O)[O-])cc2)c(N=Nc2ccc(Cl)cc2)c1=O	/	.	.	104	/
O=C(Nc1nc2c(s1)COc1ccccc1-2)c1cccs1	.	.	/	.	.
O=C(COC(=O)CNC(=O)c1ccccc1F)Nc1ccc2c(c1)OCCO2	.	.	.	.	.
COc1ccc(N(C)C(=O)c2onc3c2CCCC3)cc1	.	.	.	.	/
CCOC(=O)CN(C(=O)CSc1nnc(-c2ccncc2)n1CCCOC)c1ccccc1	/	.	.	.	.
COc1ccc(O)c(/C=N/NC(=O)c2c(C)nnn2-c2nonc2N)c1	.	.	.	100.6	.
SMILES	Wnt act	SR-BI uptake up	MITF TRPM1 HTS	SR-BI DiI inh	HSF1 activator
O=C(Cc1ccc(Br)cc1)N1CCc2ccccc2C1	.	.	/	.	98
O=c1oc(-c2ccccc2)nc2sc3c(c12)CCCC3	/	.	.	.	69
O=S(=O)(NCC(c1ccc2c(c1)OCO2)N1CCOCC1)c1ccccc1 (configuration not stated)	.	347.2	.	.	.
CCOC(=O)C(=Cc1ccc(-n2cncn2)cc1)C(=O)OCC	.	.	.	.	127
COc1cc(NC(=O)c2c(OC)cccc2OC)ccc1NC(=O)c1cc2ccccc2o1	.	.	93.0	.	52.1
COc1ccc(C(=O)/C=C/c2ccc(N3CCCCC3)c([N+](=O)[O-])c2)c(OC)c1	/	.	.	.	68
COc1ccc(OC)c(NC(=O)C2(C)CCN2C(=O)C2(c3ccc(Cl)cc3)CCC2)c1 (configuration not stated)	.	/	/	/	/
O=C(CSc1nnc(-c2ccc(O)cc2)o1)Nc1cccc(O)c1	33.5	.	.	.	.
COC(=O)N/N=C/c1cccs1	.	.	.	.	.
O=C(C[n+]1ccc(C(=O)N/N=C/c2ccc(O)cc2)cc1)c1ccccc1	.	.	.	.	.
Cc1cccc(C)c1N1C(=O)c2ccccc2NC(=O)C1C(=O)NCC(C)C (configuration not stated)	.	/	/	/	/
Cc1ccc(S(=O)(=O)N2CC3C(=O)CC(c4ccccc4)N(S(=O)(=O)c4ccc(C)cc4)C3CC2c2cccc(Cl)c2)cc1 (configuration not stated)	.	/	/	/	/
C=CCCC[C@H]1OC(=O)[C@H](C)NC(=O)[C@H](C(C)C)NC(=O)[C@@H]2CCCN2C(=O)[C@H](Cc2ccccc2)OC(=O)[C@@H](C(C)C)N(C)C(=O)[C@H](C(C)C)NC(=O)C1(C)C	.	/	/	/	/
CC(=O)Nc1cc(-c2ccc(C(=O)N3CCOCC3)cc2)cn2c(-c3ccc(S(C)(=O)=O)cc3)cnc12	.	/	/	/	/
O=C1N(Cc2ccccc2)CC2(Br)COCOC12O (configuration not stated)	.	.	.	.	/
Cn1c(CCNC(=O)c2ccccc2)nc2cc(NC(=O)c3ccco3)ccc21	.	.	/	.	.
Cc1nc2ccc(NC(=O)[C@H](C)N3C(=O)C4CC=CCC4C3=O)cc2s1 (some centres not stated)	.	.	.	.	/
CCCN(CCC)CCN1CCN(C(=O)[C@H](CCc2ccccc2)NC(=O)[C@H]2O[C@@H](n3cnc4c(N)ncnc43)[C@H](O)[C@@H]2O)CC1	.	/	/	/	/
